KCC2 mod – KCC2 (human) Cl- transport modulation. Q9H2X9. KCC2 cells, thallium flux FluoZin-2 fluorescence. B-score of Tl+ flux slope (higher = more flux/activation; lower = inhibition) at 10 µM. 190,000 compounds, 2.2% hits. AID 1456;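 active = thallium flux slope and its plate-corrected score both differing from the plate sample mean at a set confidence after two filtering rounds, in either direction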;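 also: slope of fluorescence scaled to starting intensity during 10 to 20 s after thallium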
KCNQ1 act – human KCNQ1 channel potentiation or activation; P51787; CHO-K1 KCNQ1, thallium flux FluxOR fluorescence; hits give high values; B-score at 10 µM; 310,000 compounds, 0.35% hits;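 active = fluorescence ratio B-score, a plate-corrected score, at least three library SD, with initial intensity B-score within 5 SD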
Target sequence (P51787 whole entry, looked up): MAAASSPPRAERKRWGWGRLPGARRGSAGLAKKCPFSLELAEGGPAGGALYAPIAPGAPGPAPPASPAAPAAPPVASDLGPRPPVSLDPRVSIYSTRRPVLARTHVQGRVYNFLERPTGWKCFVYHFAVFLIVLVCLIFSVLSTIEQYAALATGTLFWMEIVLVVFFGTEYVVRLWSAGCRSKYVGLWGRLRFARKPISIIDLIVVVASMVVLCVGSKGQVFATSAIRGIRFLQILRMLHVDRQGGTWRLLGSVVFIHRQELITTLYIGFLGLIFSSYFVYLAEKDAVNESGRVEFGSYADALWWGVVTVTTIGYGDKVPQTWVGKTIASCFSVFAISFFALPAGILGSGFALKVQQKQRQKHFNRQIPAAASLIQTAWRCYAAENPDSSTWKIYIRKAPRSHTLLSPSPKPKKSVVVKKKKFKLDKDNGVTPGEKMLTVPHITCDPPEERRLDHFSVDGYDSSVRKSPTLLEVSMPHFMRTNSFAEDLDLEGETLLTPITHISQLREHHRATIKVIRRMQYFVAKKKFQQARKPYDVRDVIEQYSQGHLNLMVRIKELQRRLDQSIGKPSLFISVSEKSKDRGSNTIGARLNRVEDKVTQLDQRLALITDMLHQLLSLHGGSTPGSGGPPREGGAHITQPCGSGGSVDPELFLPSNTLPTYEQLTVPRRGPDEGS
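System: CHO-K1 cells stably expressing KCNQ1 / Medium: assay buffer for compound exposure, DMSO matched across wells / Reagent: thallium- and potassium-containing depolarizing buffer / Compound: one concentration, matched DMSO / Incubation: 20 min compound pretreatment at room temperature / Measured by: kinetic FluxOR fluorescence, 10 s baseline plus 110 s post-stimulus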
hERG protect – hERG (human) protection from proarrhythmic block | CHO-hERG, FluxOR thallium flux, dofetilide IC70 present | activation (rescue from dofetilide block), less the hit threshold, % at 10 µM | 310,000 compounds, 0.51% hits | AID 1511;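 active = activation above the mean of controls blocked by dofetilide plus 5 SD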;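 also: thallium influx through hERG after potassium depolarization seen as dye fluorescence rise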
KCNQ1 inh – inhibitors of human KCNQ1 potassium channel; B-score at 10 µM; AID 2642; CHO-K1 KCNQ1, FluxOR thallium flux fluorescence; hits give high values; 310,000 compounds, 1.3% hits;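 active = compounds whose thallium flux B-score, printed positive for inhibition, exceeds three library SD while starting fluorescence stays within three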;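 also: channel opened by potassium depolarization with thallium stimulus after 20 min compound exposure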
KCNK9 block – inhibitors of human KCNK9 two-pore domain potassium channel; 310,000 compounds, 1.2% hits; HEK293 KCNK9, FluxOR thallium flux fluorescence; hits give low values; B-score at 10 µM; Q9NPC2;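 active = ratio B-score over 3 SD below the library mean, with starting fluorescence within 5 SD of its mean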;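 also: negative B-score means less thallium flux so channel inhibition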
KCNK3 inh – human KCNK3 channel inhibition, primary screen. CHO-KCNK3 thallium flux, FluxOR fluorescence; hits give low values. 340,000 compounds, 0.84% hits. O14649. B-score at 10 µM. AID 602410;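 active = B-score under library mean minus 4 SD, starting fluorescence ratio at most library mean plus 5 SD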;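 also: more negative B-score means stronger inhibition of thallium flux through KCNK3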
KCNK3 inh conf – human KCNK3 channel inhibition, confirmation assay | shares compounds with KCNK3 inh | CHO-KCNK3 thallium flux, FluxOR fluorescence; 0% buffer, 100% carvedilol maximal block | ratio percent of control, % at 10 µM | 2,400 compounds, 99% hits | AID 651638;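 active = ratio percent of control, averaged over triplicates, above buffer control mean plus 5 SD, cut at about 64% in these data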;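 also: ratio is the fluorescence rise from min to max over baseline after thallium stimulus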
KCNK3 noninduced – KCNK3 inhibitor counter-screen hit in non-induced cells; shares compounds with KCNK3 inh; thallium flux ratio (lower = more inhibition) at 10 µM; non-induced KCNK3 parental cells, FluxOR thallium flux; hits give low values; 2,400 compounds, 40% hits; AID 651747;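 active = thallium flux ratio, averaged over three wells, more than 5 SD below the buffer control mean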;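 also: host cells are CHO cells without KCNK3 induction; ratio is peak minus trough fluorescence over baseline then normalized to buffer controls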
The depositor's hits bear a star; i = inactive; nt = no result shown. This is a sample that favours compounds with a hit; in the whole collection about 4.1% have one here.

SMILES	KCC2 mod	KCNQ1 act	hERG protect	KCNQ1 inh	KCNK9 block	KCNK3 inh	KCNK3 inh conf	KCNK3 noninduced
Cc1ccc(-n2c(C)cc(/C=N/Nc3ccc([N+](=O)[O-])cn3)c2C)cc1	0.15	i	-3	i	i	-13*	0	i
CCN(CC)C(=O)C(Oc1ccc(S(=O)(=O)N2CCCC2)cc1[N+](=O)[O-])c1ccccc1 (centres undefined)	nt	i	-3	i	-7.1*	-11*	98*	i
CCN(CCCNC(=O)CNC(=O)c1nn(-c2ccc(OC)cc2)c(=O)c2ccccc12)c1cccc(C)c1	nt	i	-7	i	i	-12*	117*	i
Nc1c(C(=O)c2ccccc2)oc2ccccc12	nt	i	-8	i	i	i	nt	nt
NCCSc1c(-c2ccccc2)[nH]c2ccccc12	-0.18	i	-13	i	i	i	nt	nt
CCOC(=O)c1cc2occc2n1Cc1c(F)cccc1Cl	0.052	i	-12	i	i	-9.8*	77*	i
COc1cccc(OC)c1C(=O)Nc1ccc(C(=O)NCc2ccccc2)cc1	nt	i	-12	i	i	i	nt	nt
CCCN1CCN(C(=O)Nc2cccc(C(F)(F)F)c2)CC1	0.035	i	-11	i	i	-10*	106*	i
CC(C)(C)c1ccc(OCCCC(=O)Nc2cccc(S(=O)(=O)N3CCOCC3)c2)cc1	nt	nt	nt	nt	nt	i	nt	nt
CCN(CC(=O)Nc1cccc(C#N)c1)CC(=O)Nc1cccc(OC)c1	-0.75	i	-17	i	i	-9.7*	90*	i
O=C(N/N=C/c1ccc[nH]1)c1ccccc1O	0.87	i	-17	i	i	-9*	81*	i
CN(CCOc1ccc(Cl)cc1)C(=O)c1cc(-c2ccco2)nc2ccccc12	nt	i	-32	i	i	-10*	117*	0.13*
CSc1ccc(CN(C)CC(=O)NCc2ccccc2)cc1	-0.95	i	1	i	i	i	nt	nt
CCc1cccc(NC2c3ccccc3C(=O)N2c2cccnc2)c1 (centres undefined)	-0.14	i	-13	i	i	-11*	100*	i
CSc1cccc(CN2CCC(CO)(Cc3cccc(C(F)(F)F)c3)CC2)c1	-0.49	i	-18	i	i	-11*	116*	0.15*
CC(NC(=O)CSc1nnnn1C1CC1)c1ccccc1Br (centres undefined)	nt	nt	nt	nt	nt	i	nt	nt
COCCNC(=O)C(c1ccccc1F)N(C(=O)C(=O)NC1CCCC1)C1CCCCC1 (centres undefined)	0.68	i	-18	i	i	i	nt	nt
COC(=O)c1c(Cc2ccccc2Cl)c[nH]c1C	-0.79	i	-7	i	i	i	nt	nt
Cc1ccc2cc(CN(Cc3ccccc3)Cc3nnnn3C3CCCC3)c(=O)[nH]c2c1	nt	i	-6	i	i	-10*	103*	0.15*
COc1ccc2[nH]c(C(=O)N3CCC(CO)(Cc4cccc(C(F)(F)F)c4)CC3)c(C)c2c1	nt	i	-2	i	i	i	nt	nt
Cc1onc(-c2ccccc2)c1-c1csc(COc2ccccc2)n1	-0.71	i	-12	i	-7.8*	-12*	96*	0.14*
O=C(Nc1ccccc1)N(CCN1CCOCC1)Cc1cccc(Cl)c1	0.97	i	-6	i	i	-12*	94*	i
CCc1nnc(NC(=O)CSc2ccc(-c3ccc(C)cc3)nn2)s1	2.5	i	-7	i	i	i	nt	nt
Cc1ccc(S(=O)(=O)NCCNC(=O)c2ccc(C)nc2)cc1	nt	i	-8	i	i	i	nt	nt
O=C(COc1cccc2cccnc12)N/N=C/c1cccn1-c1ccc(F)cc1	-2.3	i	-21	i	i	-8.7*	108*	i

Source: PubChem BioAssay
